Experiment [1] has as its target T1, Corticotropin-releasing factor receptor 1 (Homo sapiens, UniProt P34998).
T1 sequence (P34998 whole entry): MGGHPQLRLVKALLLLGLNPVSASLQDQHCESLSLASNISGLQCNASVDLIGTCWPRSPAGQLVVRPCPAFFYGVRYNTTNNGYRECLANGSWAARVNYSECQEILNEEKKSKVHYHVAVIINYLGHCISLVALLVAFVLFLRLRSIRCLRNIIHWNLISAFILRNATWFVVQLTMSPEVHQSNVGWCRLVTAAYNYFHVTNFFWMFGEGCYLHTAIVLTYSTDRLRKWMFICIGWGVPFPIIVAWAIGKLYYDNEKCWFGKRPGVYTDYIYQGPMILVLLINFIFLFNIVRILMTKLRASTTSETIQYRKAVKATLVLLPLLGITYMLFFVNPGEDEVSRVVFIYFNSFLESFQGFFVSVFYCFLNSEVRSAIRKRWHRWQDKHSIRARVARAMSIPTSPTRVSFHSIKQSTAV
The experiment is described as follows: Binding affinity to CRF1 receptor in human IMR32 cells. In kind it is cell-based, IMR-32.

Experiment [2] has as its target T2, Corticotropin-releasing factor receptor 1 (Rattus norvegicus) (UniProt P35353).
T2 sequence (whole entry): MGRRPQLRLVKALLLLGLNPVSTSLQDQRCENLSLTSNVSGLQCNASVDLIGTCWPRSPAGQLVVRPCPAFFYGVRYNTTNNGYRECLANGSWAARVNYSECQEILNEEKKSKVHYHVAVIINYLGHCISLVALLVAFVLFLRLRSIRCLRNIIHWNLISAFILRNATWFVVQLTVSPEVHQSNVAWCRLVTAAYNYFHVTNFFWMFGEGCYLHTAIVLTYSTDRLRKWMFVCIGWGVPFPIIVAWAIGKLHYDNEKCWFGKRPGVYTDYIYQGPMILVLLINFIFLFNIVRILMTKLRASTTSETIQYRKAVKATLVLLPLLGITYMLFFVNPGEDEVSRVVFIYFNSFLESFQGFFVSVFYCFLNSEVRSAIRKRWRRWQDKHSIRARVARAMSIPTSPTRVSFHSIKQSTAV
The experiment can be described thus: Agonist activity at CRF1 receptor in rat brain homogenates assessed as CRF-stimulted cAMP production. In kind it is functional, tissue-based. A general note: Cyclic AMP is a second messenger, typically raised through Gs and lowered through Gi signalling.

For experiment [3], the target named is T3, Alpha-2B adrenergic receptor (Homo sapiens, UniProt P18089).
T3 sequence (P18089 whole entry): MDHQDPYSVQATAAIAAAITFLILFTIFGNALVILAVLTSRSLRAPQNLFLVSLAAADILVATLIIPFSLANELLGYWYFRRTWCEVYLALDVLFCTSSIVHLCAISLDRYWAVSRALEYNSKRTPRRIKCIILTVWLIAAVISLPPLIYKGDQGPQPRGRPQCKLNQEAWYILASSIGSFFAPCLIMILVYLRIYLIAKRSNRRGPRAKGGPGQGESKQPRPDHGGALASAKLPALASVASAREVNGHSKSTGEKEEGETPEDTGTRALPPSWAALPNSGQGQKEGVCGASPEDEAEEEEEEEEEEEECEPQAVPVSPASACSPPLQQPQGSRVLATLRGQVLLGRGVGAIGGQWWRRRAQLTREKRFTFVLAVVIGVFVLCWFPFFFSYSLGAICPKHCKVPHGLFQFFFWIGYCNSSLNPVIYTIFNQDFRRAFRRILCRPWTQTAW
The experiment is described as follows: Binding affinity to adrenergic alpha2b receptor.

The target of experiment [4] is T4, Corticotropin-releasing factor receptor 2 (Homo sapiens) (UniProt Q13324).
T4 sequence (whole entry): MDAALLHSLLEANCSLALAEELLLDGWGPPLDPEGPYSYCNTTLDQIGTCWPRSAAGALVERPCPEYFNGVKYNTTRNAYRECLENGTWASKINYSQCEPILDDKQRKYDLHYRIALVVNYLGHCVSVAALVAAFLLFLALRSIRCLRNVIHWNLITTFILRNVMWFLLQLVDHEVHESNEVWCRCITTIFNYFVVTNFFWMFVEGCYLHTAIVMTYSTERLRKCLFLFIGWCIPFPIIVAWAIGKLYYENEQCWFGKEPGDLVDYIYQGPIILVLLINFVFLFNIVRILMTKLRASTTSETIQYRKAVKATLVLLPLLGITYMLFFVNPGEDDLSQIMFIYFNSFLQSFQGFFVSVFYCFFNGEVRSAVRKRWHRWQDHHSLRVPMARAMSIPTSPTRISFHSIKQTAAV
The experiment can be described thus: Antagonist activity at human cloned CRF2alpha receptor expressed in HEK293 cells. Format: functional, cell-based.

In another experiment the target is Vasopressin V1a receptor (Homo sapiens, UniProt P37288). The experiment can be described thus: Binding affinity to vasopressin V1 receptor.
Experiment [5] deals with T5, Alpha-1B adrenergic receptor (Homo sapiens, UniProt P35368).
T5 sequence (P35368 whole entry): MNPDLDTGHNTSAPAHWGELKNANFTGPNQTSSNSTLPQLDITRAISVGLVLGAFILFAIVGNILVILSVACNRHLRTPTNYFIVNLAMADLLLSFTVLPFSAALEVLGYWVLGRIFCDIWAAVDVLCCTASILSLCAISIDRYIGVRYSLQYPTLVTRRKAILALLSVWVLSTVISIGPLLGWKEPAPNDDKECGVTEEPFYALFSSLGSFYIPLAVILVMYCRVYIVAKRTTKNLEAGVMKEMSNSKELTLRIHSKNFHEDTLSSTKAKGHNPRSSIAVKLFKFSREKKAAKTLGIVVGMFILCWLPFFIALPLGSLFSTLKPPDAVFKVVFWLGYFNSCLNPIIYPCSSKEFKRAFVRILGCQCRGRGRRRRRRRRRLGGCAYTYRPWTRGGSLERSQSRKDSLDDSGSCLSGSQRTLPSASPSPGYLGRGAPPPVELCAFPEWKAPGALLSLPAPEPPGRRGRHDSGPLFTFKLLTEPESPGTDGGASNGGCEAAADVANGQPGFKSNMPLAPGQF
The experiment is described as follows: Binding affinity to adrenergic alpha-1b receptor.

In a further experiment the test system is Canis familiaris. The experiment is described as follows: Ex vivo displacement of [125I]Tyr0-ovine CRF from CRF1 receptor in dog at 5 mg/kg, po measured in plasma after 10 hrs. Format: functional. As to conditions: Canis lupus familiaris. In a few lines:
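Beagle dogs given 5 mg/kg po (free base), in Labrafil or Tween-80/0.5% methylcellulose 1:99; plasma drawn 2 and 10 h postdose, diluted 10-fold in binding buffer, and tested for inhibition of 125I-Tyr0-ovine-CRF binding to rat receptors; mean ± SD, n = 3.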

Experiment [6] has as its target T4, Corticotropin-releasing factor receptor 2 (Homo sapiens). The experiment is described as follows: Agonist activity at human cloned CRF2alpha receptor expressed in HEK293 cells. In kind it is functional, cell-based.

The source made the active and inactive calls. No cut-off for these calls is given here. Some results are limits rather than exact numbers.

Sequence of Vasopressin V1a receptor (P37288 whole entry): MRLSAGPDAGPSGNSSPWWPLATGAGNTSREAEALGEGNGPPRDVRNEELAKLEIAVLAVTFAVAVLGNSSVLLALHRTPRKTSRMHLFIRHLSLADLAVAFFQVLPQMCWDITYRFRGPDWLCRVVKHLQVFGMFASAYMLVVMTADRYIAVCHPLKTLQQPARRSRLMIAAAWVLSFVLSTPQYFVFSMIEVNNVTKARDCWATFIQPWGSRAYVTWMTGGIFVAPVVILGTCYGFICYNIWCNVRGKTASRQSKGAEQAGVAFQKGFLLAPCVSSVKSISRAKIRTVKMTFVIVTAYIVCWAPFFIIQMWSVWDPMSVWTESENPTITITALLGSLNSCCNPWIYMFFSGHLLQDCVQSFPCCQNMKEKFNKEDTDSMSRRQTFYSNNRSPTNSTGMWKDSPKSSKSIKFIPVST

Broadly, the IC50 is the midpoint of a concentration-inhibition curve. Low values mean greater potency in that assay, high ones weaker potency in that assay. Usually inhibition in vivo stands for the change of the read-out against control, counted positive when it falls. Low readings indicate little suppression, high ones strong suppression. Take `CCC(CC)Nc1nc(C)nc2c(-c3cc(F)c(OC)cc3Cl)c(C)nn12`: the IC50 was 1.2 nM in experiment [1], > 1000 nM in experiment [3], > 1000 nM at Vasopressin V1a receptor and > 1000 nM in experiment [5]. The result in experiment [2], in experiment [4] and in experiment [6] was inactive. In the experiment on Canis familiaris, the inhibition in vivo at 5 mg/kg stood at 66%.
Take `COCCN(CCOC)c1nc(C)nc2c(-c3ccc(OC)cc3C)c(C)nn12`: the IC50 in experiment [1] was 4.7 nM; in experiment [3] it was > 1000 nM; on Vasopressin V1a receptor, > 1000 nM; in experiment [5], > 1000 nM. Further, the result in experiment [2], in experiment [4] and in experiment [6] was inactive. This compound also registered an inhibition in vivo at 5 mg/kg with Canis familiaris of 37%.
On to `COCCN(CCOC)c1nc(C)nc2c(-c3cc(C)c(OC)cc3C)c(C)nn12`, for which the IC50 in experiment [1] was 15.2 nM; in experiment [3], > 1000 nM; on Vasopressin V1a receptor it was > 1000 nM; in experiment [5], > 1000 nM. In addition, the result in experiment [2], in experiment [4] and in experiment [6] was inactive. The same compound showed an inhibition in vivo at 5 mg/kg in the experiment with Canis familiaris of 44%.
For the compound `CC[C@@H](C)Nc1nc(C)nc2c(-c3c(C)cc(OC)cc3OC)c(C)nn12`, the IC50 in experiment [1] is 3.4 nM; in experiment [3] it was > 1000 nM; at Vasopressin V1a receptor, > 1000 nM; in experiment [5], > 1000 nM. Moreover, the result in experiment [2], in experiment [4] and in experiment [6] was inactive. The same compound came in with an inhibition in vivo at 5 mg/kg in the experiment on Canis familiaris of 83%.

Source of the values: ChEMBL document CHEMBL1138477, “8-(4-Methoxyphenyl)pyrazolo[1,5-a]-1,3,5-triazines: selective and centrally active corticotropin-releasing factor receptor-1 (CRF1) antagonists” (J Med Chem, 2009).
